Source: PubChem (several laboratories)
TRPC6 inhibitor – blocks the mouse TRPC6 cation channel | HEK293-TRPC6, membrane potential dye, ACh-evoked depolarization; active compounds read low | B-score at 10 µM | 310,000 compounds, 1.1% hits | AID 2553;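 active means B-score under library mean minus 3 SD, initial fluorescence not abnormally high, positive integrated signal ratio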;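 further: B-score derived from integrated fluorescence ratio over the kinetic read; more negative B-score means stronger inhibition of depolarization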
TRPC6 act – activators of mouse TRPC6 channel; Q61143; HEK293-TRPC6 membrane potential dye fluorescence; active compounds read high; B-score at 10 µM; 310,000 compounds, 0.13% hits; AID 2550;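 active means B-score of the integrated fluorescence ratio above library mean plus 3 SD, and starting fluorescence ratio within library mean plus 5 SD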;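 further: higher score means more depolarization so channel activation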
TRPC4 potent – TRPC4 (mouse) allosteric potentiation; Q9QUQ5; HEK293 TRPC4beta/mu-opioid, DAMGO EC20, Fluo-4 Ca2+ flux; active compounds read high; B-score at 10 µM; 310,000 compounds, 0.42% hits; AID 2227;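 active means B-score of calcium response area above 5 SD of library B-scores, with initial fluorescence ratio within 5 SD of library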;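 further: B-score of integrated fluorescence ratio over time as area under calcium response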
Target sequence (Q9QUQ5 whole entry, looked up): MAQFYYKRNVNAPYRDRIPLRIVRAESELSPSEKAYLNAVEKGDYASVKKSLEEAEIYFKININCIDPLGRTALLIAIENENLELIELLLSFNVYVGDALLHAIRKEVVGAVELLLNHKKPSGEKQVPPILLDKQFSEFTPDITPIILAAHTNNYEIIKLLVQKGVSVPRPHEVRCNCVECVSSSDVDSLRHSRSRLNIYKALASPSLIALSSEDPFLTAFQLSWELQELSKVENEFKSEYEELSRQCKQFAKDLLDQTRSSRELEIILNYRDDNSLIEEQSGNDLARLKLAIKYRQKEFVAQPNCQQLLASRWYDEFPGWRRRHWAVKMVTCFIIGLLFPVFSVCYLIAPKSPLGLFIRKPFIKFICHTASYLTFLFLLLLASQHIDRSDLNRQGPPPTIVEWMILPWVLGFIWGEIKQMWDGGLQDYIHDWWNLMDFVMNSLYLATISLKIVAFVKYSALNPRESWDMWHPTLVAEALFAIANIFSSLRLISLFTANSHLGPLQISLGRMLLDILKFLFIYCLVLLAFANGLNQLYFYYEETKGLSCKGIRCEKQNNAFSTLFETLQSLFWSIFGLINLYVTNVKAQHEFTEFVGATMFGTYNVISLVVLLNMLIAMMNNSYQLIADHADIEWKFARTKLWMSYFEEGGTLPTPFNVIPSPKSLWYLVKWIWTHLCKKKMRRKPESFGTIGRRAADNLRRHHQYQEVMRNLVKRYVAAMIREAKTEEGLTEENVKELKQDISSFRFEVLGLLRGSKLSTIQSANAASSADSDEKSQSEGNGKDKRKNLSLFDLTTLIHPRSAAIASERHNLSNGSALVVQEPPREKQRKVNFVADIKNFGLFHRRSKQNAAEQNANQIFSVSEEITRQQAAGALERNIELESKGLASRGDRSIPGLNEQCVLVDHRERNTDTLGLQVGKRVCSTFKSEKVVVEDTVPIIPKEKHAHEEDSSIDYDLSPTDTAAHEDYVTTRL
TRPC4 inh – blocks the mouse TRPC4 cation channel. AID 2247. Q9QUQ5. B-score at 10 µM. HEK293 TRPC4beta/mu-opioid, DAMGO-evoked Fluo4 calcium flux; active compounds read low. 300,000 compounds, 0.39% hits;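 active means B-score over 3 SD under the library average, no early fluorescence shift, positive overall ratio signal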
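System: stable TRPC4beta/mu-opioid receptor HEK293 cells; Dosing: single-point compound dosing; Measured by: Fluo4 Ca2+ flux fluorescence; Read-out basis: per-well B score of integrated baseline-normalized Fluo4 ratio.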
TRPC4 act – opens the mouse TRPC4 cation channel; 310,000 compounds, 0.49% hits; HEK293 TRPC4beta/mu-opioid, Fluo4 calcium fluorescence; active compounds read high; AID 2237; Q9QUQ5; B-score at 10 µM;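 active means B-score above 5 SD of library B-scores, and initial fluorescence ratio not above library mean plus 5 SD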;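 further: positive B-score marks a calcium rise read as TRPC4 activation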
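Test system: HEK293 cells stably co-expressing mouse TRPC4beta and mu-opioid receptor | Schedule: Fluo4 dye loading 45 min at room temperature, 110 s recording | Measured by: Kinetic Fluo4 calcium fluorescence, 5 s baseline at 1 Hz | Evaluation: B score of integrated ratio | Controls: Buffer (low) and maximal DAMGO (high)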
Yeast superoxide – lowers age-related superoxide in aged yeast cells; S. cerevisiae aged cells, superoxide DHE fluorescence; active compounds read low; superoxide response (% of plate mean), % at 10 µM; 330,000 compounds, 0.18% hits;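 active means superoxide response under a set limit, about three screen SD below normal, cut at about 65% in these data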;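 further: yeast aged for seven days with compound at 30 °C before DHE staining; 100% = average MFI of all compound-treated wells on the plate with controls excluded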
TRPC4 spec 2 – second check of whether TRPC6 inhibitors also affect mouse TRPC4; shares compounds with TRPC6 inhibitor; HEK293 TRPC4/MOR, membrane potential dye fluorescence; channel activated by saturating DAMGO dose; inhibition, % at 10 µM; 920 compounds, 42% hits;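 active means compounds whose fluorescence signal differed from control wells by over 3 SD, either direction, in both duplicate plates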
TRPC4 spec – selectivity of TRPC6 inhibitors: effect on mouse TRPC4; HEK293 TRPC4/mu-opioid, membrane potential fluorescence; AID 2777; shares compounds with TRPC6 inhibitor; 920 compounds, 61% hits; activity change, negative = inhibition, % at 10 µM;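 active means rise or fall in signal beyond 3 SD of buffer-only wells in both replicate plates, either sign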;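 further: integrated kinetic ratio of fluorescence range over baseline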
HEK293 MPD ctr 2-1 – parental HEK293 nonspecific activity of TRPC6 inhibitors, second screen; AID 2779; shares compounds with TRPC6 inhibitor; 920 compounds, 31% hits; parental HEK293 membrane potential dye fluorescence; maximal acetylcholine challenge after compound addition; signal change vs control, % at 10 µM;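 active means membrane potential signal moving either way by over 3 SD of the maximum-effect control, in both duplicate plates, meaning non-specific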
HEK293 MPD ctr-1 – checks TRPC6 inhibitor effects in parental HEK293 cells; shares compounds with TRPC6 inhibitor; parental HEK293 membrane potential dye fluorescence; membrane potential signal change, % at 10 µM; 920 compounds, 60% hits; AID 2780;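 active means membrane potential signal shifting up or down by more than 3 SD of buffer-only wells, on both duplicate plates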
HEK293 MPD ctr-2 – counter-screen for TRPC6 modulators: effect in parental HEK293 cells. membrane potential signal change, % at 10 µM. membrane potential dye fluorescence. 2,400 compounds, 51% hits. AID 488924. shares compounds with TRPC6 inhibitor;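 active means membrane potential signal moves up or down beyond 5 SD from buffer-only wells, on both duplicate plates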
HEK293 MPD ctr 2-2 – second counter-screen for TRPC6 modulators: effect in parental HEK293 cells; shares compounds with TRPC6 inhibitor; membrane potential dye fluorescence; after compound, maximal acetylcholine stimulation; inhibition, % at 10 µM; 2,400 compounds, 14% hits;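 active means membrane potential signal drops by more than 5 SD from the mean control signal, in both duplicate plates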;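 further: plate controls were acetylcholine ECmax control wells for no effect and buffer only wells for full effect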
TRPC4 ctr mod – selectivity of TRPC6 modulators against mouse TRPC4; percent change from control (negative = decrease, positive = increase), % at 10 µM; HEK293 TRPC4/mu-opioid, membrane potential fluorescence; AID 488927; shares compounds with TRPC6 inhibitor; 2,400 compounds, 69% hits;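 active means membrane potential signal moved up or down beyond 5 SD of buffer control wells, in both duplicate plates, actives on both sides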;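 further: plate controls were assay buffer wells for no effect and DAMGO maximal-effect wells for full effect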
TRPC4 ctr inh 2 – second check of whether TRPC6 modulators also affect mouse TRPC4; inhibition, % at 10 µM; 2,400 compounds, 55% hits; shares compounds with TRPC6 inhibitor; HEK293 TRPC4/mu-opioid, membrane potential dye fluorescence; stimulated with maximal-effect DAMGO;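 active means drop in membrane potential signal beyond 5 SD of the control wells in both duplicate plates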;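 further: TRPC4 counter screen for TRPC6 hits run under conditions tuned for TRPC6 not TRPC4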
TRPC6 block conf – mouse TRPC6 inhibitor confirmation; shares compounds with TRPC6 inhibitor; HEK293-TRPC6, membrane potential dye, ACh-evoked depolarization; inhibition, % at 10 µM; 3,300 compounds, 43% hits;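 active means fluorescence ratio falls more than 5 SD below the full-stimulation control mean, in both duplicate runs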;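 further: integrated fluorescence ratio of peak minus minimum over baseline after agonist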
TRPC6 act confirm – mouse TRPC6 activator confirmation. 2,800 compounds, 11% hits. activation, % at 10 µM. HEK293-TRPC6 membrane potential dye fluorescence, FDSS. shares compounds with TRPC6 inhibitor;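 active means ratio signal rise beyond 5 SD above unstimulated control wells' mean, seen in both duplicate runs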;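 further: plate controls were buffer EC0 wells for no effect and acetylcholine ECmax response for full effect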
* hit, by the source's call; i = inactive; · = no result shown. The list is not random: actives were taken first. Their share in the collection is about 2.3%.

SMILES	TRPC6 inhibitor	TRPC6 act	TRPC4 potent	TRPC4 inh	TRPC4 act	Yeast superoxide	HEK293 MPD ctr-2	HEK293 MPD ctr 2-2	TRPC4 ctr mod	TRPC4 ctr inh 2	TRPC6 block conf	TRPC6 act confirm	others
O=C1CCCN1CC#CCN1CCCC1	-5.89*	i	i	i	i	97.6	i	i	i	i	49.0%*	·
COc1cc2c(cc1OC)-c1c(OC)c(OC)cc3c1[C@H](C2)N(C)CC3	-7.72*	i	i	i	i	99.4	-411.5%*	i	-57.5%*	38.0%*	45.0%*	i
c1ccc(CNc2c3c(nc4ccccc24)CCC3)cc1	-5.8*	i	i	i	i	105.5	i	i	i	52.5%*	i	i
CCCc1[nH]nc2c1C1(C(=O)N(CC(N)=O)c3ccccc31)C(C(=O)OC)=C(N)O2 (configuration not stated)	i	i	i	i	i	93.6	·	·	·	·	·	·
COc1ccc(-[n+]2c(-c3ccccc3)cc(-c3ccc(C)cc3)cc2-c2ccccc2)cc1	-9.12*	i	i	i	i	90.8	·	·	·	·	70.4%*	·	TRPC4 spec 2=i;TRPC4 spec=16.9%*;HEK293 MPD ctr 2-1=i;HEK293 MPD ctr-1=17.5%*
Oc1ccccc1-[n+]1c(-c2ccccc2)cc(-c2ccccc2)cc1-c1ccccc1	i	i	i	i	i	106.2	·	·	·	·	·	·
CN1CCN(c2cccc3c2C(=O)c2ccccc2C3=O)CC1	-18.4*	i	17*	i	i	·	-287.5%*	81.5%*	-53.0%*	71.5%*	79.5%*	i
Cc1ccc(OCC(=O)N2CCN(C)CC2)c(Br)c1	i	i	i	i	i	107.4	·	·	·	·	·	·
OC(c1ccccc1)(c1ccccc1)C1CCCN1 (configuration not stated)	i	i	i	i	i	105.4	·	·	·	·	·	·
O=C(NC1CN2CCC1CC2)c1cc(Cl)c([N+](=O)[O-])c2nc[nH]c12 (configuration not stated)	-5.93*	i	i	i	i	113.6	-218.0%*	i	-33.0%*	i	i	i
CCC(C)n1c(O)c(C=Nc2cccc(C(F)(F)F)c2)c(=O)[nH]c1=S (configuration not stated)	i	i	i	i	i	94.2	·	·	·	·	·	·
